Results as given in ChEMBL document CHEMBL3272238, “Synthesis and biological evaluation of fragmented derivatives of tetrahydroisoquinolines. 3. Trimetoquinol studies” (J Med Chem, 1976).
Active and inactive are the calls of the source.

Experiments:
Cavia porcellus [1] = species: Cavia porcellus; experiment: Agonist activity at beta-adrenoceptor in guinea pig trachea assessed as […] of carbachol-induced contraction by force-displacement transducer analysis; type: tissue-based
Method in brief: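 Tissue strips held at 1 g tension in Krebs bicarbonate-glucose solution at 37°, equilibrated 1-1.5 h, then drug-induced tension changes recorded isometrically. Cumulative log-concentration curves were built, and the ED₅₀ (concentration giving half-maximal response) was read from each curve.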

Cavia porcellus [2] = species: Cavia porcellus; experiment: Chronotropic activity in guinea pig atrium assessed as increase in atrial rate by force displacement transducer analysis; type: functional, tissue-based; conditions: Cardiac atrium
Method in brief: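 Isolated right atrium given cumulative test doses, with rate recorded over 3 min per dose at 1- and 3-min readings. Chronotropic responses were expressed relative to the maximum from 10⁻⁵ M isoproterenol added at the end of each run. ED₅₀ (half-maximal) was taken from individual plots.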

Rattus norvegicus = species: Rattus norvegicus; experiment: Induction of lipolysis in Sprague-Dawley rat fat cells assessed as increase in glycerol level at 10^-8 to 10^-4 M; type: functional
Method in brief: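 Fat cells from epididymal tissue of nonfasted male rats (200–250 g) were isolated by collagenase digestion in Krebs bicarbonate with 3% BSA. Drug (1×10⁻⁸–3×10⁻⁴ M) was incubated 1 h at 37° in air, stopped with equal-volume 10% TCA, and glycerol assayed. Release was normalized to 10⁻⁶ M isoproterenol maximum; mean of N=3 ± SEM.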

Measured: Activity

COc1cc(CC(NC(C)C)c2ccc(O)c(O)c2)cc(OC)c1OC (stereo not given)
active: Cavia porcellus [1] | Cavia porcellus [2] | Rattus norvegicus

CCNC(Cc1cc(OC)c(OC)c(OC)c1)c1ccc(O)c(O)c1 (stereo not given)
active: Cavia porcellus [1] | Cavia porcellus [2] | Rattus norvegicus

COc1cc(C[C@@H]2NCCc3cc(O)c(O)cc32)cc(OC)c1OC (racemic)
active: Cavia porcellus [1] | Cavia porcellus [2] | Rattus norvegicus

COc1cc(CC(N)c2ccc(O)c(O)c2)cc(OC)c1OC (stereo not given)
active: Cavia porcellus [1] | Cavia porcellus [2] | Rattus norvegicus

CNC(Cc1cc(OC)c(OC)c(OC)c1)c1ccc(O)c(O)c1 (stereo not given)
active: Cavia porcellus [1] | Cavia porcellus [2] | Rattus norvegicus
